Source: PubChem
IMP-1 inhibitor – inhibitors of Pseudomonas aeruginosa IMP-1 metallo-beta-lactamase; actives 0.45% (n = 290,000); inhibition, % at 5.6 µM; purified IMP-1, nitrocefin hydrolysis, epi-absorbance fluorescence; AID 1556;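 active = inhibition above the mean plus 3 SD of all compounds in the same screening run, cut at about 4.5% in these data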;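 note: 0% = IMP-1 with DMSO and 100% = DMSO wells lacking enzyme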
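assay system = purified recombinant IMP-1 metallo-beta-lactamase enzyme | schedule = 15 min preincubation plus 25 min reaction at 25 °C | signal = Epi-absorbance fluorescence, 480 nm excitation, 530 nm emission | read-out basis = percent inhibition from optical density relative to buffer-blank wells | controls = IMP-1 with DMSO as 0%, enzyme-free DMSO as 100%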
MEX-5 binding – C. elegans MEX-5 TCR-2 RNA binding activity; Q9XUB2; MEX-5/FITC-TCR2 RNA binding, fluorescence polarization; hits give low values; activity score (negative = inhibition of binding), % at 10 µM; actives 0.38% (n = 300,000); AID 1832;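 active = inhibition past about -25% in most replicates, and total fluorescence under double the plate's negative control median, limit read from the data; inconclusive = replicates evenly split on the limit, or fluorescence at least double controls; inactive = too little inhibition in most replicates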;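 note: 0% = DMSO and -100% = 5 µM competing unlabeled TCR2 RNA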
EBV gp42 block – blocks Epstein-Barr virus glycoprotein 42 binding. Q1HVG2. Fluorescence polarization binding assay, mP read-out. inhibition, % (tested at 21.74 µM). AID 1085. actives 0.42% (n = 220,000); in the data active = inhibition above about 50%
Target sequence (Q1HVG2 whole entry, looked up): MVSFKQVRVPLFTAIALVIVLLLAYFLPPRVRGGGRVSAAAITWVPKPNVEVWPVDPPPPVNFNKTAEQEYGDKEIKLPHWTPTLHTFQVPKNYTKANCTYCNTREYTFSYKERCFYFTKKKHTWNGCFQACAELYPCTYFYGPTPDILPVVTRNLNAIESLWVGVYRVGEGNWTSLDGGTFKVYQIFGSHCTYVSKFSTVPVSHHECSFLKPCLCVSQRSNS
Bcl-xL primary – blocks human Bcl-xL binding to Bim BH3 peptide; Q07817; GST-Bcl-xL / FITC-Bim BH3 peptide fluorescence polarization; inhibition, % at 10.9 µM; actives 0.7% (n = 320,000); AID 2129;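 active = inhibition above the mean of all tested compounds plus 3 SD, cutoff set per campaign, cut at about 30% in these data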;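 note: 0% = DMSO wells and 100% = unlabeled Bim-BH3 peptide competitor; inhibitors lower millipolarization by displacing the labeled peptide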
Target sequence (Q07817 whole entry, looked up): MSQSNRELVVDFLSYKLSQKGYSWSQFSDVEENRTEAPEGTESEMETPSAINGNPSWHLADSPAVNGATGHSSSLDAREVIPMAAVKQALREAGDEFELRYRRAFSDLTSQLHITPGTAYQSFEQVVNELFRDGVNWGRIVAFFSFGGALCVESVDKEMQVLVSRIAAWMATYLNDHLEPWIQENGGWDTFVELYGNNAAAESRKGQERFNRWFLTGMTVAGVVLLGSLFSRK
VIM-2 inhibitor – inhibitors of Pseudomonas aeruginosa VIM-2 metallo-beta-lactamase; purified VIM-2, nitrocefin hydrolysis, epi-absorbance fluorescence; inhibition, % at 5.6 µM; actives 0.89% (n = 290,000); AID 1527;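 active = inhibition above the mean of all tested compounds plus 3 SD, cutoff set per screening run, cut at about 7.5% in these data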;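 note: red hydrolysis product quenches plate fluorescence so inhibitors raise well fluorescence; 0% = enzyme with DMSO and 100% = DMSO without enzyme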
GLD-1 TGE inh – GLD-1-TGE RNA interaction inhibition (C. elegans). Q17339. actives 0.44% (n = 320,000). purified GLD-1 + fluorescein TGE RNA, fluorescence polarization. inhibition, % at 5.96 µM;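 active = percent inhibition above a per-plate cutoff, the plate mean of test compounds plus 3 SD, cut at about 30% in these data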;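 note: 0% = DMSO wells with GLD-1 and probe and 100% = wells lacking GLD-1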
The depositor's hits bear a star; u = inconclusive; x = no result given. Compounds with a hit are over-represented: about 2.2% of the library has one in this group of screens.

SMILES | IMP-1 inhibitor | MEX-5 binding | EBV gp42 block | Bcl-xL primary | VIM-2 inhibitor | GLD-1 TGE inh
O=C(NCCNc1ccc2ccccc2c1)c1cccn2c(=O)c3sccc3nc12 | -3 | -1 | -2 | -1 | 8.1* | 1
CC(=O)Nc1ccc(S(=O)(=O)c2ccc(N)cc2)cc1 | -2 | 5 | -2 | -1 | -1 | 0
CCOC(=O)c1cnc(-n2nc(C)cc2C)nc1NCCO | -2 | 2 | -15 | -2 | 1 | -6
CCN(CC)S(=O)(=O)c1ccc(N2CCCC2)c(NS(=O)(=O)c2ccccc2)c1 | -2 | -2 | -9 | 13 | -1 | 14
CN1CCN(C(=O)c2cc3c(=O)n4ccccc4nc3s2)CC1 | 0 | 0 | x | -1 | 7.9* | 3
COc1ccccc1NC(=O)CSc1nc(=O)n2cc(C)ccc2n1 | x | 1 | x | 4 | x | 1
COc1cc(N2CCCC2)c(OC)cc1/C=C(/C#N)c1cccc(F)c1 | -3 | 2 | 108* | -33 | -1 | -51
CC(C)CN(CCNC(=O)CN1C(=O)COc2ccc(S(=O)(=O)N3CCC(C)CC3)cc21)CC(C)C | -4 | 1 | x | 3 | -4 | 3
N=c1c(C(=O)NCc2ccco2)cc2c(=O)n3ccccc3nc2n1C1CCCC1 | -2 | -5 | x | 54* | 3 | 22
CN(C)c1ncc(C2=C(Cl)C(=O)C(N3CCCC3)=C(Cl)C2=O)s1 | 5.2* | -17 | -37 | 57* | 0 | 16
O=c1cc(CN2CCN(c3ccc(F)cc3)CC2)nc2sccn12 | -2 | -12 | 24 | 34* | -2 | 24
O=C(COc1ccc2c3c(c(=O)oc2c1)CCCC3)NCCCN1CCOCC1 | -1 | -1 | x | 9 | 11* | -1
CCc1n[n+](CC(=O)c2ccccc2)c(N)s1 | -1 | x | -12 | x | 0 | x
O=C(Nc1nnc(-c2ccccc2Cl)o1)c1cc2cc([N+](=O)[O-])ccc2s1 | -4 | x | 68* | x | -4 | x
O=C(CN1C(=O)NC2(CCCCCCC2)C1=O)NCc1ccccc1 | x | x | x | x | x | 0
O=C(O)/C=C/c1ccccc1Oc1ccc(Cl)cc1Cl | -4 | 1 | -8 | -2 | -1 | -1
CC1(C)CC(=O)C(C=Nc2cccnc2/N=C/C2=C(O)CC(C)(C)CC2=O)=C(O)C1 | 3 | -5 | 6 | 58* | 2 | 118*
CCC1=NN2C(=N)/C(=C\c3ccc(SCc4ccco4)o3)C(=O)N=C2S1 | -3 | -32* | -8 | 21 | -2 | 2
CCCn1c(SCC(=O)N2CCCc3ccccc32)nc2c1c(=O)n(C)c(=O)n2C | -6 | x | x | 3 | -1 | 5
COc1ccc(C(=O)O)cc1S(=O)(=O)N1CCN(Cc2ccc3c(c2)OCO3)CC1 | x | x | x | x | x | 6
Cc1cccc(NC(=O)c2cccc3c2-c2ccccc2C3=O)n1 | -2 | 0 | -3 | 67* | -1 | 4
CN(C)/C(=N\S(=O)(=O)c1ccc(Br)cc1)c1ccccc1 | -2 | 3 | x | -4 | -3 | -5
CCCCn1c(-c2ccc(C(C)(C)C)cc2)nc2cc3[nH]c(=O)c(C(C)C)nc3cc21 | -4 | -3 | x | 25 | -4 | 8
CCC(=O)Nc1ccc(C(=O)CSc2nnc(-c3ccccc3F)n2C2CC2)cc1 | 5.5* | 1 | -3 | 3 | 2 | 6
O=c1oc2c3c4c(cc2s1)CCCN4CCC3 | -1 | -32* | 35 | 130* | 5 | 76*
SMILES | IMP-1 inhibitor | MEX-5 binding | EBV gp42 block | Bcl-xL primary | VIM-2 inhibitor | GLD-1 TGE inh
CCCC1=NN2C(=N)/C(=C\c3cc(C)n(Cc4ccccc4)c3C)C(=O)N=C2S1 | -3 | 1 | -15 | -5 | -4 | -6
CC1CC(C)(C)CC2(C1)NC(=O)N(CC(=O)N(Cc1ccccc1)c1ccccc1)C2=O (stereo not drawn) | x | -1 | x | -10 | x | 9
N#CC1=C(N)Oc2cc(O)c(Cl)cc2C1c1ccccc1F (stereo not drawn) | 1 | -46* | x | 78* | 3 | 59*
COCCN=c1scc(-c2ccco2)n1/N=C/c1ccc(O)c(O)c1O | 2 | x | 74* | -15 | 1 | -15
CCC(=O)OC1(C)C(=O)C=C2C=C(CCCCNC(=O)OC(C)(C)C)OC=C2C1=O (stereo not drawn) | x | -20 | x | 26 | x | 50*
CC1=C(C)C(O)N(Cc2ccccc2)C1=O (stereo not drawn) | -5 | 1 | x | 3 | -1 | 5
Cn1ccnc1SCC(=O)Nc1cccc2ccccc12 | -4 | 1 | -11 | 3 | 0 | -2
CCOc1ccc(C2C=C(c3ccc(F)cc3)Nc3ncnn32)cc1 (stereo not drawn) | -4 | -1 | 53* | 38* | -3 | 44*
COc1ccc(-c2nn(C)c(=O)c3ccccc23)cc1CNC(=O)c1ccco1 | 0 | 0 | -14 | 7 | 8.9* | -2
O=C(O)/C=C/c1ccc(O)c(O)c1 | 0 | -8 | 1 | 6 | -2 | -3
N/C(=N\OC(=O)c1ccccc1Br)c1ccc([N+](=O)[O-])cc1 | 12* | 1 | x | 8 | -2 | 5
CCCc1cc(=O)oc2cc(OC3CCCCC3=O)ccc12 (stereo not drawn) | -5 | 2 | x | x | -3 | x
CCN(CC(=O)NCc1cccs1)C(=O)c1cc(Br)ccc1O | x | x | x | x | x | 5
CC[n+]1c(/C=C/N(C)c2ccccc2)oc2ccc(Cl)cc21 | -4 | -3 | -17 | 7 | 1 | -14
N#CC(C#N)=C1C=CC=CN1/C(=C\c1ccccc1Cl)C(=O)c1ccccc1 | -2 | x | 21 | 51* | 0 | 26
COc1cc2c(cc1OC)CN(C1CCCN(Cc3cc(Cl)ccc3O)C1)CC2 (stereo not drawn) | 2 | -1 | x | 6 | 1 | 4
CCOc1ccc(Nc2nc(N3CCOCC3)nc(N3CCOCC3)n2)cc1 | -5 | 3 | x | 8 | -3 | 6
Cc1ccc2c(CN3CCN(CCO)CC3)cc(=O)oc2c1C | -2 | 4 | -12 | 3 | 9.9* | 1
CCc1ccc[n+](-c2[nH]c(=O)sc2/C=N/NC([S-])=Nc2ccccc2)c1 | 0 | -55* | 66* | 122* | 1 | 108*
COc1ccc(Cn2c3ccc(OC)cc3c3nc4ccccc4nc32)cc1 | 0 | -39* | 67* | 19 | 0 | 5
CCN(CC)CCNC(=O)c1cc2c(-c3ccc(Cl)cc3)nn(C)c2s1 | -2 | 0 | -27 | -6 | 2 | 0
CCN(CC)S(=O)(=O)c1ccc2c(c1)nc(-c1ccccn1)n2C | -3 | -5 | x | 1 | 0 | 0
